Structures are written as SMILES.

A short description of data set [1]: In situ single-pass intestinal perfusion study. It is filed as in vivo, Sprague-Dawley (SD) rats. The note with it: for absorption rate constant (Ka), fold higher than 5-FU / apparent permeability coefficient (Papp), fold higher than 5-FU: colon, 0.5 mM, rat. The gist of the method:
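Sprague-Dawley rats (220–240 g) were anaesthetised with 20% urethane, and ileum and colon segments were cannulated. Segments were pre-perfused with blank MES buffer for 20 min, then with test compound at 0.5 mM in MES buffer. Inlet and outlet perfusate were collected and weighed at set times. Samples were methanol-precipitated (1:3) and analysed by HPLC. Ka and Papp were derived from concentrations, volumes, segment radius and length, and flow rate.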

Data set [2] relates to Caco-2 cells. Briefly: In vitro cytotoxicity. The class given is cell-based. The following applies: for IC50: Homo sapiens, Caco-2, 48 h, read-out: IC50 Caco-2; for IC50 in Caco-2 cells, fold greater than 5-FU: MTT, 48 h. Put shortly:
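Caco-2 cells seeded at 5 × 10^3 per well and grown 24 h. Cells were exposed to a concentration gradient of test compound for 48 h. Medium was replaced with 20% MTT medium for 4 h at 37 °C, then formazan was dissolved in DMSO for 15 min. Absorbance was read at 490 nm and IC50 calculated.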

Data set [3] concerns Caco-2 cells. Put plainly: Caco-2 cell uptake study. The note with it: for Uptake in untreated cells (without butyric acid induction): cells without induction vs butyric acid-treated; for Caco-2 uptake, fold higher than 5-FU: drug concentration 1 mM, uptake time 10 min, butyric acid-induced cells. The class given is cell-based. Put shortly:
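Caco-2 cells seeded in 24-well plates at 1 × 10^4 per well and grown 15 d. Medium was switched to butyric acid-containing medium on day 7 to induce MCT1. Uptake ran at 37 °C at set times and concentrations, with or without inhibitor at 2.5 mM. Cells were washed three times with cold PBS, collected in water and sonicated. Drug was measured by UPLC-MS/MS and normalised to BCA protein.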

Data set [4] relates to Kunming mice. Briefly: In vivo safety evaluation. The following applies: 40 mg/kg intragastrically, 7 d continuous. Put shortly:
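Male Kunming mice (18–22 g), nine in 3 groups, received PBS, 5-FU or test compound intragastrically at 40 mg/kg for 7 consecutive days. Duodenum, jejunum, ileum and colon (plus major organs) were fixed in 10% formalin, then embedded, dewaxed, stained and examined microscopically.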

A short description of data set [5]: Enzymatic stability in rat intestinal homogenates. The class given is in vitro ADME. The following applies: Sprague-Dawley, intestinal homogenate. The gist of the method: (§1)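 Matrices from Sprague-Dawley rats: plasma from orbital blood stored at −80 °C, and liver or intestine washed in saline, homogenised on ice at 1:3 tissue:saline, with cold-centrifuged supernatant used. Test compound at 80 µg/ml, shaken at 37 °C, sampled 0–48 h. Samples were quenched with methanol (1:3), vortexed 2 min and centrifuged 13 000 rpm for 10 min. Supernatant was analysed by HPLC.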

The test system of data set [6] is Caco-2 monolayer. Put plainly: Caco-2 cell permeability. It is filed as in vitro ADME. The note with it: AP → BL transport. The gist of the method: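 Caco-2 cells seeded on Transwell inserts at 1 × 10^4 per well. After the first week, medium contained butyric acid up to 21 d, and monolayers with TEER above 300 Ω cm2 were used. Monolayers were washed with 37 °C HBSS and equilibrated for 30 min. Drug was added apically with HBSS basolaterally. BL was sampled with replacement at 5–120 min, with or without inhibitor (2.5 mM). Samples were analysed by UPLC-MS/MS and Papp calculated.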
In general terms: Caco-2 cells form a polarised layer with tight junctions and transporters.

Data set [7] in a line: Enzymatic stability in rat plasma. It is filed as in vitro ADME. The following applies: Sprague-Dawley. The gist of the method: as §1
Data set [8] is described as follows: Chemical stability in different pH hydrochloride and phosphate buffers at 37 °C. It is filed as physicochemical. The note with it: for half-life at 80 µg/ml: hydrochloride or phosphate buffer (PBS); for T1/2: pH 6.8, 37 °C, 80 µg/ml. The gist of the method: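 Test compound at 80 µg/ml in pH 1.2, 6.8 or 7.4 solution, shaken at 37 °C. Samples were taken at 0, 0.083, 0.25, 0.5, 1, 2, 4, 8, 12, 24 and 48 h. Each sample was centrifuged at 13 000 rpm for 10 min and quantified by HPLC.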

Data set [9] in a line: Enzymatic stability in rat hepatic homogenates. The note with it: Sprague-Dawley, liver homogenate. It is filed as in vitro ADME. The gist of the method:
as §1

Data set [10] in a line: In vivo pharmacokinetics. The arrangement: species or system Sprague-Dawley rats. The note with it: 8 mg/kg. The gist of the method: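 Male Sprague-Dawley rats (200–220 g), 5 per group. Oral dosing was 20 mg/kg 5-FU equivalent; one group received 5-FU iv at 8 mg/kg for absolute bioavailability. Plasma was collected at set times. Samples were precipitated with methanol plus internal standard, dried under nitrogen at 37 °C and reconstituted in methanol:water 15:85. Prodrug and 5-FU were measured together by UPLC-MS/MS (C18, water/acetonitrile gradient, MRM).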

[11] abbreviates: male, Sprague-Dawley, rat, plasma, iv.

On to `O=C(O)CCCCCCC(=O)OCn1cc(F)c(=O)[nH]c1=O` [OA-5-FU, octanedioic acid mono-(5-fluoro-2,4-dioxo-3,4-dihydro-2H-pyrimidin-1-ylmethyl) ester], for which the “absorption rate constant (Ka), fold higher than 5-FU” value in data set [1] came to 3.8 fold. The “apparent permeability coefficient (Papp), fold higher than 5-FU” value in [1] worked out at 3.3 fold. Moreover, the IC50 – broadly, the concentration that gives 50% inhibition – in data set [2] was 317.7 ± 1.1 µM. The “IC50 in Caco-2 cells, fold greater than 5-FU” value in [2] came to 4.1 fold. Also, in data set [3], the “Uptake in untreated cells (without butyric acid induction)” value was “significantly decreased”. The “Caco-2 uptake, fold higher than 5-FU” value in data set [3] was determined as 5.5 fold. Moreover, the “Intestinal histology (duodenum, jejunum, ileum, colon; H&E)” value in data set [4] was “No significant toxicity”. In addition, the half-life (commonly the time in which the quantity being followed falls by half) at 80 µg/ml was 1.2 ± 0.1 h in [5]; 15.3 ± 1.1 h in data set [7]; 36.8 ± 2.3 h in [8] (pH 1.2); 152 ± 13.1 h in data set [8] (pH 7.4); less than 0.25 h in data set [9]. Moreover, the “membrane permeability AP → BL, fold greater than 5-FU” value in data set [6] is listed as 13.1 fold. The T1/2 result in [8] is recorded as “No hydrolysis”.

In the case of `O=c1[nH]cc(F)c(=O)[nH]1` [5-FU, 5-Fluorouracil], the Fabs in [10] (i.v., rat (reference)) turned out to be 100%. Also, in data set [10] (setting [11]), the peak level (Cmax) was 11200 ng/mL, the Tmax (commonly the time from dosing to the highest level) came out at 4.8 min and the half-life was 0.29 ± 0.06 h. In [2], the IC50 is 77.8 ± 1.11 µM. In data set [4], the “Intestinal histology (duodenum, jejunum, ileum, colon; H&E)” value is “inflammatory cell infiltration occurred in the duodenum, jejunum and ileum tissues”; the “Systemic histology (heart, liver, spleen, lung, kidney; H&E)” value is “the liver cells were wrinkled, the nuclei were pyknotic”.

For `O=C(O)CCCCC(=O)OCn1cc(F)c(=O)[nH]c1=O` [HDA-5-FU, Hexanedioic acid mono-(5-fluoro-2,4-dioxo-3,4-dihydro-2H-pyrimidin-1-ylmethyl) ester], the “absorption rate constant (Ka), fold higher than 5-FU” value in [1] was found to be 1.1 fold. Also, the “apparent permeability coefficient (Papp), fold higher than 5-FU” value in [1] is given as 1.1 fold. The “Ka and Papp values on co-incubating with quercetin (MCT1 inhibitor)” value in [1] (in situ perfusion with quercetin) was “significantly decreased”. Further, in [2], the IC50 is 500.8 ± 1.32 µM. The “IC50 in Caco-2 cells, fold greater than 5-FU” value in [2] was found to be 6.4 fold. For the same compound, the “Uptake in untreated cells (without butyric acid induction)” value in data set [3] is on record as “significantly decreased”. Also, the “Caco-2 uptake, fold higher than 5-FU” value in [3] was found to be 2.2 fold. The half-life at 80 µg/ml in [5] was 3.4 ± 0.2 h; in [7] it was 19.7 ± 5.1 h; in data set [8] (pH 1.2), 38.3 ± 0.1 h; in data set [8] (pH 7.4), 143 ± 36.8 h; in data set [9], 9.7 ± 3 h. Also, the “membrane permeability AP → BL, fold greater than 5-FU” value in data set [6] was 8.5 fold. In addition, the T1/2 entry in data set [8] was “No hydrolysis”.

The values above are taken from paper PMC7032090 (Asian Journal of Pharmaceutical Sciences, 2019).
